# Test results as given in ChEMBL document CHEMBL3608301, “Phenolic Compounds from Atriplex littoralis and Their Radiation-Mitigating Activity” (J Nat Prod, 2015).
# How the values were obtained:
# [1] = system: PBL; assay: Toxicity in 2-Gy gamma irradiated human PBL assessed as cytokinesis-block proliferation index at 4 uM treated for 2 to 19 hrs followed by compound washout measured after 72 hrs (reference value: 1.6 +/- 0.1); type: cell-based
# [2] = system: PBL; assay: Radioprotective activity in 2-Gy gamma irradiated human PBL assessed as frequency of micronuclei at 4 uM treated for 2 to 19 hrs followed by compound washout measured after 72 hrs by cytochalasin-B-blocked micronucleus assay relative to control; type: functional
# Summary of the method: (§1)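 Venous blood from five healthy male volunteers was γ-irradiated at 2 Gy (0.45 Gy/min) at room temperature and cultured. Compounds (0.8−7.4 μM final) were added 2 to 19 h after irradiation, at 37 °C. Cultures were then rinsed and moved to fresh RPMI 1640 for 72 h. Cytokinesis-block micronucleus assay: ≥1000 binucleated cells scored per sample (Countryman–Heddle criteria). Controls were non-treated irradiated cultures; one-way ANOVA with Tukey test.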
# [3] = system: PBL; assay: Toxicity in 2-Gy gamma irradiated human PBL assessed as cytokinesis-block proliferation index at 1 uM treated for 2 to 19 hrs followed by compound washout measured after 72 hrs (reference value: 1.6 +/- 0.1); type: cell-based
# [4] = system: PBL; assay: Radioprotective activity in 2-Gy gamma irradiated human PBL assessed as binucleated cells with micronuclei at 2 uM treated for 2 to 19 hrs followed by compound washout measured after 72 hrs by cytochalasin-B-blocked micronucleus assay (reference value: 15.5 +/- 0.6%); type: functional; summary of the method: as §1
# [5] = system: PBL; assay: Radioprotective activity in 2-Gy gamma irradiated human PBL assessed as binucleated cells with micronuclei at 1 uM treated for 2 to 19 hrs followed by compound washout measured after 72 hrs by cytochalasin-B-blocked micronucleus assay (reference value: 15.5 +/- 0.6%); type: functional; summary of the method: as §1
# [6] = system: PBL; assay: Radioprotective activity in 2-Gy gamma irradiated human PBL assessed as frequency of micronuclei at 2 uM treated for 2 to 19 hrs followed by compound washout measured after 72 hrs by cytochalasin-B-blocked micronucleus assay relative to control; type: functional; summary of the method: as §1
# [7] = system: PBL; assay: Radioprotective activity in 2-Gy gamma irradiated human PBL assessed as frequency of micronuclei at 1 uM treated for 2 to 19 hrs followed by compound washout measured after 72 hrs by cytochalasin-B-blocked micronucleus assay relative to control; type: functional; summary of the method: as §1
# [8] = system: PBL; assay: Radioprotective activity in 2-Gy gamma irradiated human PBL assessed as incidence of micronuclei in 1000 binucleated cells at 2 uM treated for 2 to 19 hrs followed by compound washout measured after 72 hrs by cytochalasin-B-blocked micronucleus assay (reference value: 183 +/- 9.6); type: functional; summary of the method: as §1
# [9] = system: PBL; assay: Radioprotective activity in 2-Gy gamma irradiated human PBL assessed as incidence of micronuclei in 1000 binucleated cells at 4 uM treated for 2 to 19 hrs followed by compound washout measured after 72 hrs by cytochalasin-B-blocked micronucleus assay (reference value: 183 +/- 9.6); type: functional; summary of the method: as §1
# [10] = system: PBL; assay: Toxicity in 2-Gy gamma irradiated human PBL assessed as cytokinesis-block proliferation index at 2 uM treated for 2 to 19 hrs followed by compound washout measured after 72 hrs (reference value: 1.6 +/- 0.1); type: cell-based
# [11] = system: PBL; assay: Radioprotective activity in 2-Gy gamma irradiated human PBL assessed as incidence of micronuclei in binucleated cells at 4 uM treated for 2 to 19 hrs followed by compound washout measured after 72 hrs by cytochalasin-B-blocked micronucleus assay (reference value: 1.2 +/- 0.03); type: functional; summary of the method: as §1
# [12] = system: PBL; assay: Radioprotective activity in 2-Gy gamma irradiated human PBL assessed as incidence of micronuclei in binucleated cells at 2 uM treated for 2 to 19 hrs followed by compound washout measured after 72 hrs by cytochalasin-B-blocked micronucleus assay (reference value: 1.2 +/- 0.03); type: functional; summary of the method: as §1
# [13] = system: PBL; assay: Radioprotective activity in 2-Gy gamma irradiated human PBL assessed as binucleated cells with micronuclei at 4 uM treated for 2 to 19 hrs followed by compound washout measured after 72 hrs by cytochalasin-B-blocked micronucleus assay (reference value: 15.5 +/- 0.6%); type: functional; summary of the method: as §1
# [14] = system: PBL; assay: Radioprotective activity in 2-Gy gamma irradiated human PBL assessed as incidence of micronuclei in 1000 binucleated cells at 1 uM treated for 2 to 19 hrs followed by compound washout measured after 72 hrs by cytochalasin-B-blocked micronucleus assay (reference value: 183 +/- 9.6); type: functional; summary of the method: as §1
# [15] = system: PBL; assay: Radioprotective activity in 2-Gy gamma irradiated human PBL assessed as incidence of micronuclei in binucleated cells at 1 uM treated for 2 to 19 hrs followed by compound washout measured after 72 hrs by cytochalasin-B-blocked micronucleus assay (reference value: 1.2 +/- 0.03); type: functional; summary of the method: as §1
# [16] = system: PBL; assay: Radioprotective activity in 2-Gy gamma irradiated human PBL assessed as binucleated cells with micronuclei at 4.7 uM treated for 2 to 19 hrs followed by compound washout measured after 72 hrs by cytochalasin-B-blocked micronucleus assay (reference value: 15.5 +/- 0.6%); type: functional
# [17] = system: PBL; assay: Toxicity in 2-Gy gamma irradiated human PBL assessed as cytokinesis-block proliferation index at 4.7 uM treated for 2 to 19 hrs followed by compound washout measured after 72 hrs (reference value: 1.6 +/- 0.1); type: cell-based
# [18] = system: PBL; assay: Radioprotective activity in 2-Gy gamma irradiated human PBL assessed as frequency of micronuclei at 4.7 uM treated for 2 to 19 hrs followed by compound washout measured after 72 hrs by cytochalasin-B-blocked micronucleus assay relative to control; type: functional
# [19] = system: PBL; assay: Radioprotective activity in 2-Gy gamma irradiated human PBL assessed as incidence of micronuclei in 1000 binucleated cells at 4.7 uM treated for 2 to 19 hrs followed by compound washout measured after 72 hrs by cytochalasin-B-blocked micronucleus assay (reference value: 183 +/- 9.6); type: functional
# [20] = system: PBL; assay: Radioprotective activity in 2-Gy gamma irradiated human PBL assessed as incidence of micronuclei in binucleated cells at 4.7 uM treated for 2 to 19 hrs followed by compound washout measured after 72 hrs by cytochalasin-B-blocked micronucleus assay (reference value: 1.2 +/- 0.03); type: functional
# [21] = system: PBL; assay: Radioprotective activity in 2-Gy gamma irradiated human PBL assessed as binucleated cells with micronuclei at 3.1 uM treated for 2 to 19 hrs followed by compound washout measured after 72 hrs by cytochalasin-B-blocked micronucleus assay (reference value: 15.5 +/- 0.6%); type: functional; summary of the method: as §1
# [22] = system: PBL; assay: Toxicity in 2-Gy gamma irradiated human PBL assessed as cytokinesis-block proliferation index at 1.5 uM treated for 2 to 19 hrs followed by compound washout measured after 72 hrs (reference value: 1.6 +/- 0.1); type: cell-based
# [23] = system: PBL; assay: Radioprotective activity in 2-Gy gamma irradiated human PBL assessed as frequency of micronuclei at 3.1 uM treated for 2 to 19 hrs followed by compound washout measured after 72 hrs by cytochalasin-B-blocked micronucleus assay relative to control; type: functional; summary of the method: as §1
# [24] = system: PBL; assay: Radioprotective activity in 2-Gy gamma irradiated human PBL assessed as incidence of micronuclei in binucleated cells at 0.8 uM treated for 2 to 19 hrs followed by compound washout measured after 72 hrs by cytochalasin-B-blocked micronucleus assay (reference value: 1.2 +/- 0.03); type: functional; summary of the method: as §1
# [25] = system: PBL; assay: Radioprotective activity in 2-Gy gamma irradiated human PBL assessed as frequency of micronuclei at 0.8 uM treated for 2 to 19 hrs followed by compound washout measured after 72 hrs by cytochalasin-B-blocked micronucleus assay relative to control; type: functional; summary of the method: as §1
# [26] = system: PBL; assay: Radioprotective activity in 2-Gy gamma irradiated human PBL assessed as incidence of micronuclei in binucleated cells at 1.5 uM treated for 2 to 19 hrs followed by compound washout measured after 72 hrs by cytochalasin-B-blocked micronucleus assay (reference value: 1.2 +/- 0.03); type: functional; summary of the method: as §1
# [27] = system: PBL; assay: Radioprotective activity in 2-Gy gamma irradiated human PBL assessed as incidence of micronuclei in binucleated cells at 3.1 uM treated for 2 to 19 hrs followed by compound washout measured after 72 hrs by cytochalasin-B-blocked micronucleus assay (reference value: 1.2 +/- 0.03); type: functional; summary of the method: as §1
# [28] = system: PBL; assay: Radioprotective activity in 2-Gy gamma irradiated human PBL assessed as binucleated cells with micronuclei at 0.8 uM treated for 2 to 19 hrs followed by compound washout measured after 72 hrs by cytochalasin-B-blocked micronucleus assay (reference value: 15.5 +/- 0.6%); type: functional; summary of the method: as §1
# [29] = system: PBL; assay: Radioprotective activity in 2-Gy gamma irradiated human PBL assessed as frequency of micronuclei at 1.5 uM treated for 2 to 19 hrs followed by compound washout measured after 72 hrs by cytochalasin-B-blocked micronucleus assay relative to control; type: functional; summary of the method: as §1
# [30] = system: PBL; assay: Toxicity in 2-Gy gamma irradiated human PBL assessed as cytokinesis-block proliferation index at 0.8 uM treated for 2 to 19 hrs followed by compound washout measured after 72 hrs (reference value: 1.6 +/- 0.1); type: cell-based
# [31] = system: PBL; assay: Radioprotective activity in 2-Gy gamma irradiated human PBL assessed as incidence of micronuclei in 1000 binucleated cells at 0.8 uM treated for 2 to 19 hrs followed by compound washout measured after 72 hrs by cytochalasin-B-blocked micronucleus assay (reference value: 183 +/- 9.6); type: functional; summary of the method: as §1
# [32] = system: PBL; assay: Radioprotective activity in 2-Gy gamma irradiated human PBL assessed as incidence of micronuclei in 1000 binucleated cells at 3.1 uM treated for 2 to 19 hrs followed by compound washout measured after 72 hrs by cytochalasin-B-blocked micronucleus assay (reference value: 183 +/- 9.6); type: functional; summary of the method: as §1
# [33] = system: PBL; assay: Toxicity in 2-Gy gamma irradiated human PBL assessed as cytokinesis-block proliferation index at 3.1 uM treated for 2 to 19 hrs followed by compound washout measured after 72 hrs (reference value: 1.6 +/- 0.1); type: cell-based
# [34] = system: PBL; assay: Radioprotective activity in 2-Gy gamma irradiated human PBL assessed as binucleated cells with micronuclei at 1.5 uM treated for 2 to 19 hrs followed by compound washout measured after 72 hrs by cytochalasin-B-blocked micronucleus assay (reference value: 15.5 +/- 0.6%); type: functional; summary of the method: as §1
# [35] = system: PBL; assay: Radioprotective activity in 2-Gy gamma irradiated human PBL assessed as incidence of micronuclei in 1000 binucleated cells at 1.5 uM treated for 2 to 19 hrs followed by compound washout measured after 72 hrs by cytochalasin-B-blocked micronucleus assay (reference value: 183 +/- 9.6); type: functional; summary of the method: as §1
smiles,measurement,setting,value
COc1cc(-c2oc3cc(O)c(OC)c(O)c3c(=O)c2O[C@@H]2O[C@H](CO)[C@@H](O)[C@H](O)[C@H]2O)ccc1O,Activity,[1],1.6
same,Activity,[2],80.9%
same,Activity,[3],1.6
same,Activity,[4],11.7%
same,Activity,[5],12.1%
same,Activity,[6],76.1%
same,Activity,[7],77.5%
same,Activity,[8],139.3
same,Activity,[9],148
same,Activity,[10],1.6
same,Activity,[11],1.2
same,Activity,[12],1.2
same,Activity,[13],12.3%
same,Activity,[14],141.8
same,Activity,[15],1.2
NCCCNCCSP(=O)(O)O [AMIFOSTINE],Activity,[16],13.9%
same,Activity,[17],1.6
same,Activity,[18],90.7%
same,Activity,[19],166
same,Activity,[20],1.2
COc1cc(-c2oc3cc4c(c(O)c3c(=O)c2O[C@@H]2O[C@H](CO)[C@@H](O)[C@H](O)[C@H]2O[C@@H]2O[C@@H](C)[C@H](O)[C@@H](O)[C@H]2O)OCO4)ccc1O,Activity,[21],14.3%
same,Activity,[22],1.7
same,Activity,[23],95.8%
same,Activity,[24],1.2
same,Activity,[25],94%
same,Activity,[26],1.2
same,Activity,[27],1.2
same,Activity,[28],14.4%
same,Activity,[29],93.4%
same,Activity,[30],1.7
same,Activity,[31],172
same,Activity,[32],175.3
same,Activity,[33],1.8
same,Activity,[34],14.1%
same,Activity,[35],170.9
